# Shown are actives, neighbours in structure and some others; about 1.7% of the full set was active somewhere.
# TbMetRS inhib – T. brucei MetRS inhibitors, primary screen, biochemical, luminescence | methionyl-tRNA synthetase (Trypanosoma brucei brucei) | 0.4% of 360,000 active | purified T. brucei MetRS, ATP depletion, Kinase-Glo luminescence | inhibition, % at 11.9 µM;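 active = inhibition above a per-plate cutoff of the control wells' mean inhibition plus 3 SD, cut at about 5.5% in these data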
#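 System: purified T. brucei MetRS enzyme / Detection: Kinase-Glo luciferase luminescence reporting remaining unconsumed ATP / Medium: HEPES buffer with MgCl2, KCl, DTT, spermine, BSA, pyrophosphatase / Replication: singlicate, one well per compound / Evaluation: percent inhibition relative to median high and low control wells / Schedule: 2 h aminoacylation at 25 °C after 15 min preincubation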
# CSN deneddyl inh – inhibitors of CSN-mediated cullin deneddylation, primary screen, biochemical, fluorescence polarization, uHTS; Purified CSN, SCF-Nedd8-OG deneddylation; 0.38% of 360,000 active; inhibition, % at 12.5 µM;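 active = pattern-corrected inhibition above about 35%, with an unprinted fluorescence ratio check between 0.5 and 1.5, limit read from the data, passing the limit was not always enough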
#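 Material: human Csn5 produced in HEK293T cells; Input: enzyme 0.24 nM; Reagent: SCFSkp2-Nedd8OG substrate at 10 nM final; Dosing: 12.5 µM compound; Incubation: 90 min reaction at room temperature; Detection: fluorescence polarization of the substrate; Evaluation: % inhibition of substrate cleavage by Csn5; Control set: substrate-only high control, full reaction low control.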
# HNF4A DNA FP – change in binding of human HNF4A to DNA, primary screen, biochemical, fluorescence polarization, FITC-DNA; AID 1224865, 2016; 0.3% of 360,000 active; Hepatocyte nuclear factor 4-alpha (Homo sapiens), P41235; 1 h; activity change, % at 10 µM; in the data active = activity change above about 30%, passing the limit was not always enough
# Target sequence (P41235 whole entry, looked up): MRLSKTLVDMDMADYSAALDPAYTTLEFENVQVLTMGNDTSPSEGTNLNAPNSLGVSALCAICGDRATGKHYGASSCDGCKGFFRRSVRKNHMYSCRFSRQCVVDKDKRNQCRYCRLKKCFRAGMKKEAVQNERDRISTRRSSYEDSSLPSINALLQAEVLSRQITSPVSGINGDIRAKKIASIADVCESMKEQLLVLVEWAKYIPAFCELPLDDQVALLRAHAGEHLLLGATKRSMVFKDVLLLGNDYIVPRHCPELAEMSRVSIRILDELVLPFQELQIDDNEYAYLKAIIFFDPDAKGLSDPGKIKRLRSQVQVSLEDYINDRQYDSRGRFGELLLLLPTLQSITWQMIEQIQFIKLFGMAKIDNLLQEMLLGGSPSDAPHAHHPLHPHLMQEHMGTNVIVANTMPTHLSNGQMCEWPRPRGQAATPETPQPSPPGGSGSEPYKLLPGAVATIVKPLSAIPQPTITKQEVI
# TPT1 inh – Candida albicans TPT1 enzyme inhibitors, primary screen, biochemical, fluorescence polarization; AID 1962, 2009; tRNA 2'-phosphotransferase TPT1 (Candida albicans SC5314); 0.81% of 300,000 active; inhibition, % at 5 µM; recombinant caTPT1, FP RNA substrate dephosphorylation;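 active = inhibition above the mean of all tested compounds plus 3 SD, set per screening campaign, cut at about 24% in these data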
# IDE cell inh – human IDE inhibitors in live cells, primary screen, fluorescence polarization, HEK cells, FAbetaB substrate; Insulin-degrading enzyme (Homo sapiens), P14735; FAbetaB cleavage; inhibition, % at 5.59 µM; 0.41% of 320,000 active;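 active = percent inhibition above the average of all tested compounds plus 3 SD, set per screening campaign, cut at about 16% in these data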;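 note: IDE supplied by intact live HEK cells; FP after avidin binding of uncleaved biotin substrate so inhibition keeps polarization high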
# IDE cell activ – human IDE activators in live cells, primary screen, fluorescence polarization, HEK cells, FAbeta-B substrate; 0.073% of 340,000 active; AID 493087, 2011; FAbeta-B cleavage; 0% vehicle, 100% cell-free pure enzyme wells; activation, % at 5.96 µM; Insulin-degrading enzyme (Homo sapiens), P14735;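 active = activation above the mean of all tested compounds plus 3 SD, set per screening campaign, cut at about 17% in these data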
# A number is an active result; 0 = inactive; - = no result shown.
SMILES,TbMetRS inhib,CSN deneddyl inh,HNF4A DNA FP,TPT1 inh,IDE cell inh,IDE cell activ
CCCCCc1c(-c2ccc(F)cc2F)ncn1CCc1ccccc1OC,0,0,0,-,-,-
O=c1[nH]c2ccccc2c(O)c1-c1cc2ccccc2oc1=O,-,-,-,0,0,-
COc1ccc(CCNC(=O)CSc2nnc3c(n2)[nH]c2ccc(F)cc23)cc1OC,0,0,0,0,0,0
CN1CCN(C2=CC3=CC(=C(C#N)C#N)CCC3CC2)CC1 (stereo not given),0,0,0,-,-,0
COc1nnc(-c2ccc(N3CCCCC3)c(N)c2)c2ccccc12,0,110,0,0,0,0
Oc1ccc(Cl)cc1N=Cc1sc2ccccc2c1Cl,0,0,0,0,0,0
O=C(N/N=C\c1cccnc1)c1cc(-c2ccc(Cl)s2)[nH]n1,0,39,0,0,0,0
CCC(=O)N1CCc2cc(S(=O)(=O)N3CCc4ccccc4C3)ccc21,0,78,0,0,0,0
COc1ccc(NC(=O)NNC(=O)c2ccc3ccccc3c2O)c(OC)c1,0,0,0,0,0,0
CCNC(=S)N1CCNC(=O)C1CC(=O)OC (stereo not given),0,81,0,0,0,0
Cc1ccc(Nc2nc(-c3ccc(C)cc3)c(CC(=O)O)s2)cc1,0,65,0,0,0,0
Cc1ccc(S(=O)(=O)N2CCN(Cc3ccccc3)CC2)cc1,0,0,0,0,0,0
COc1ccc(Cl)cc1NC(=O)CN(C)C(=O)c1n[nH]c2ccccc12,0,0,0,0,0,0
O=C1[C@@H]2Cc3c([nH]c4ccccc34)C(c3ccccc3)N2C(=O)CN1C1CC1 (stereo not given in full),0,0,0,0,0,0
CC(C)CNC(=S)N1CCN(c2nc(-c3ccc(Cl)cc3)cs2)CC1,0,0,0,0,0,0
Cc1ccc(OCCn2c(C)nc3ccccc32)cc1,0,0,0,0,0,0
CCc1ccc(C(=O)CSc2nc(N)cc(=O)[nH]2)cc1,0,0,49,0,0,0
COCCN(Cc1nnc(-c2cccs2)o1)C(=O)CN1C(=O)NC2(CCCCC2)C1=O,0,0,0,-,0,0
CCN(c1ccccc1)S(=O)(=O)c1ccc(C(=O)Oc2ccc(C(C)=O)cc2)cc1,0,0,0,0,0,0
O=C(CN1C(=O)CCC1=O)c1ccc(-c2ccccc2)cc1,0,0,0,0,0,0
O=C(NC1CCCCC1)c1cc(F)cc2c1OCOC2,0,0,0,0,0,0
O=C1C=C(c2ccc(-c3ccccc3)cc2)C[C@@H](c2ccc3c(c2)OCO3)C1,0,0,0,-,0,43
Cc1ccc2cc3c(N)c(C(=O)N4CC(=O)Nc5ccccc54)sc3nc2c1,-,-,-,34,0,-
Cc1ccccc1NC1=C/C(=N\S(=O)(=O)c2ccc(C(=O)O)cc2)c2ccccc2C1=O,9.7,0,0,0,0,0
COCCNC(=O)c1sc2ncn(CC(=O)N3CCCCC3)c(=O)c2c1C,0,0,65,0,0,0
SMILES,TbMetRS inhib,CSN deneddyl inh,HNF4A DNA FP,TPT1 inh,IDE cell inh,IDE cell activ
Cc1ccc(NS(=O)(=O)c2cccc(C(=O)Nc3cccnc3)c2)c(C)c1,0,0,0,-,0,0
OC1(c2cccc(C(F)(F)F)c2)CCN(CCN2CCCCC2)CC1,0,0,0,0,0,0
CC(OC(=O)CC1CC2CCC1C2)C(=O)Nc1cccc(S(=O)(=O)N2CCOCC2)c1 (stereo not given),0,0,0,0,0,18
O=C(CN1C(=O)COc2ccc(S(=O)(=O)N3CCCC3)cc21)NCc1ccccn1,0,0,0,0,0,19
CCOC(=O)c1c(NC(=O)CSc2cccc[n+]2[O-])sc(C(=O)Nc2ccccc2)c1C,0,105,0,0,0,0
O=C(CSc1nc2c([nH]c3ccccc32)c(=O)n1-c1cccc(Cl)c1)N1CCOCC1,0,80,0,0,0,0
O=C(CSc1ncccc1C(=O)O)c1cccc(C(F)(F)F)c1,0,0,56,0,0,0
CCn1cc(C=C2C(=O)c3ccccc3C2=O)c2ccccc21,0,0,36,-,-,0
Cc1ccc(C)c(N2CCN(C(=S)Nc3ccc4nc(N5CCN(C)CC5)cc(C)c4c3)CC2)c1,0,0,0,0,0,22
CC(=O)OCCc1c2ccccc2c(CCCN(C)C)c2ccccc12,0,71,132,0,0,0
CCNC(=O)C1(C)CCN(C(=O)c2ccc(C(=O)OC)cc2)C1 (stereo not given),0,0,0,-,-,-
N#C/C(=C\c1ccc(C(=O)O)cc1)c1nc2sc3c(c2c(=O)[nH]1)CCCC3,0,70,0,-,-,0
O=C(NCCCN1CCOCC1)NC1CCCCC1,0,0,0,0,0,0
CC(=O)NC(c1ccccc1)c1nc(-c2ccc(Cl)cc2)cs1 (stereo not given),0,0,0,-,-,-
COc1ccc(CCN(C)C(=O)C(CCSC)NC(=O)c2ccco2)cc1OC (stereo not given),0,0,0,-,0,0
O=C1NC[C@H](CC2CCCCC2)N(CCC23CC4CC(CC(C4)C2)C3)C1=O,0,66,0,-,-,-
O=C1NC[C@H](CC2CCCCC2)N(CCc2cccc(F)c2)C1=O,0,38,0,0,0,0
Cc1ccc(NC(=O)c2ccc(S(=O)(=O)NCc3cccnc3)cc2)c(C)c1,0,0,0,0,0,0
CCOc1ccc(N2CC(O)=C(c3nc4ccccc4c(=O)[nH]3)C2=N)cc1,0,0,0,0,0,0
O=C(CSc1nc2ccccc2[nH]1)Nc1ccc(F)cc1,17,0,0,0,0,0
Cc1ccc(NC(=O)CSc2nnc3c(n2)[nH]c2ccccc23)cc1,0,0,0,0,0,0
CCn1c(SCC(=O)Nc2oc(-c3ccccc3)c(-c3ccccc3)c2C#N)nnc1-c1cc(OC)cc(OC)c1,0,70,0,0,0,0
O=C(COC(=O)/C=C/c1ccc([N+](=O)[O-])cc1)Nc1ccc(F)cc1,0,42,0,-,0,0
O=C(NCCCCCCCN1CCCCCCC1)C(C1CCCCC1)C1CCCCC1,0,55,0,-,-,0
O=C(Nc1ccccc1-c1nc2ccccc2[nH]1)c1ccc(N2C(=O)CCC2=O)cc1,0,54,85,0,0,0
CCN1CCN(c2cc(C)c3cc(NC(=S)N4CCN(c5ccccc5)CC4)ccc3n2)CC1,0,0,0,0,0,20
COc1ccccc1-c1c(C(F)(F)F)oc2cc(OC(=O)c3ccc([N+](=O)[O-])cc3)ccc2c1=O,0,0,0,0,17,0

# From PubChem
